Test results reported in paper PMC7880896 (European journal of medicinal chemistry, 2020).
Like-named read-outs stand apart in the source and are kept apart here.

How the values were obtained:
[1] = tested on: U87MG cells; experiment: MTT antiproliferative assay on U87MG glioblastoma cells; format: cell-based, human; settings: for viability at 10 µM: Homo sapiens, U-87 MG, read-out: % Viability U87MG, 10 μM, ± SD
[2] = tested on: HEK293 cells; experiment: MTT cytotoxicity assay on HEK293 healthy cell line; format: cell-based, human
Outline: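 HEK293 cells were seeded 24 h before treatment. Compound was dissolved in DMSO (<1%) and diluted in DMEM, tested up to 100 μM. After 24 and 48 h exposure, wells were washed with D-PBS, and MTT from a 5 mg/mL stock was added for 4 h. Formazan was solubilised in DMSO and absorbance read at 540 nm. At least three independent experiments; IC50 given as mean ± SD.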

[3] = target: T1, human adenosine A1 receptor (Homo sapiens, UniProt P30542); experiment: Adenosine A1 receptor radioligand binding; settings: read-out: Inhibition of A1 receptor radioligand binding
T1 sequence (P30542 1-326): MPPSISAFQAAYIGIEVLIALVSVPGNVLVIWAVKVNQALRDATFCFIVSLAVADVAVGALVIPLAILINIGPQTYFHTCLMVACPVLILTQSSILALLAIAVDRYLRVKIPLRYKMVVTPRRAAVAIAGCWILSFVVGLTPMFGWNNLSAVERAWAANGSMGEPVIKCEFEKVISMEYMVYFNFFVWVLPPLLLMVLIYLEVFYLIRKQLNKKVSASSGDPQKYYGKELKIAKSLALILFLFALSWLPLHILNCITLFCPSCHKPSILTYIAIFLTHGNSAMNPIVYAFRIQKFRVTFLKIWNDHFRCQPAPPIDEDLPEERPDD
Outline: (§1)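 Membranes came from CHO cells expressing recombinant human A1 and HEK293 cells expressing human A2A. Cells were homogenised, centrifuged at 4°C and stored in buffer with 3 U/mL adenosine deaminase. Test compound (1 μM) was incubated with A1 membranes (40 μg) plus 2 nM [3H]DPCPX, or A2A membranes (20 μg) plus 15 nM [3H]ZM241385. Incubation was 60 min, 25°C, in 50 mM Tris-HCl pH 7.4 with 10 mM MgCl2. Bound ligand was GF/B-filtered and scintillation-counted.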

[4] = target: human adenosine A2A receptor (Homo sapiens, UniProt P29274); experiment: Adenosine A2A receptor radioligand binding; settings: read-out: Inhibition of A2A receptor radioligand binding
Outline: as §1

[5] = tested on: MCF7 cells; experiment: MTT antiproliferative assay on MCF7 cells; format: cell-based, human; settings: read-out: IC50 MCF7, mean ± SD
Outline: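 MCF7 cells were kept in DMEM/F-12 with 10% FBS, penicillin/streptomycin and L-glutamine, passaged every 3 days, and seeded 24 h before treatment. Compound was dissolved in DMSO (<1%) and diluted in DMEM. After 24 and 48 h exposure, cells were washed with D-PBS and given MTT from a 5 mg/mL stock for 4 h. Formazan was dissolved in DMSO and read at 540 nm. At least three independent experiments; mean ± SD.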

[6] = tested on: U87MG cell line; settings: read-out: IC50 on U87MG cell line; cited from earlier work
[7] = Homo sapiens, HEK293, read-out: IC50 HEK293

Chain of human adenosine A2A receptor (P29274 whole entry): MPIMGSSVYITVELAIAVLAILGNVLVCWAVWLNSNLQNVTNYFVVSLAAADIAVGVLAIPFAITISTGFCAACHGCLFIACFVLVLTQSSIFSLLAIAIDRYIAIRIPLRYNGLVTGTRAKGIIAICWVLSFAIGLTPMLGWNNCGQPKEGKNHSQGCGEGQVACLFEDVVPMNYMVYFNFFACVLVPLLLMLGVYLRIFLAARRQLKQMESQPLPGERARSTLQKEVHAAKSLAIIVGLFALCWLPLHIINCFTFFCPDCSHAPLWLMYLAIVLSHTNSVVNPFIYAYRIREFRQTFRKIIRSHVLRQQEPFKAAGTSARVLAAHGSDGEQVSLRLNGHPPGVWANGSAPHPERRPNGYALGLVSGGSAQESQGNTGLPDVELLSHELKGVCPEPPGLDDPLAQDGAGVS

| SMILES | IC50 [2, 7] [µM] | also measured |
| --- | --- | --- |
| COc1ccc(-c2nc(SCC(=O)c3sc(-c4ccccc4)nc3C)[nH]c(=O)c2C#N)cc1OC [Compound 4d, 4-(3,4-dimethoxyphenyl)-2-((2-(4-methyl-2-phenylthiazol-5-yl)-2-oxoethyl)thio)-6-oxo-1,6-dihydropyrimidine-5-carbonitrile] |  | viability at 10 µM [1]: < 70% |
| Cc1nc(-c2ccccc2)sc1C(=O)CSc1nc(-c2cccc(Cl)c2)c(C#N)c(=O)[nH]1 [Compound 4e, 4-(3-chlorophenyl)-2-((2-(4-methyl-2-phenylthiazol-5-yl)-2-oxoethyl)thio)-6-oxo-1,6-dihydropyrimidine-5-carbonitrile] | > 100 |  |
| Cc1nc(-c2ccccc2)sc1C(=O)CSc1nc(-c2ccc(Cl)cc2)c(C#N)c(=O)[nH]1 [Compound 4f, 4-(4-chlorophenyl)-2-((2-(4-methyl-2-phenylthiazol-5-yl)-2-oxoethyl)thio)-6-oxo-1,6-dihydropyrimidine-5-carbonitrile] | > 100 |  |
| Cc1nc(-c2ccccc2)sc1C(=O)CSc1nc(-c2ccc3c(c2)OCO3)c(C#N)c(=O)[nH]1 [Compound 4h, 4-(benzo[d][1,3]dioxol-5-yl)-2-((2-(4-methyl-2-phenylthiazol-5-yl)-2-oxoethyl)thio)-6-oxo-1,6-dihydropyrimidine-5-carbonitrile] | > 100 |  |
| COc1ccc(-c2nc(C)c(C(=O)CSc3nc(-c4ccccc4)c(C#N)c(=O)[nH]3)s2)cc1 [Compound 4i, 2-((2-(2-(4-methoxyphenyl)-4-methylthiazol-5-yl)-2-oxoethyl)thio)-6-oxo-4-phenyl-1,6-dihydropyrimidine-5-carbonitrile] | > 100 |  |
| COc1ccc(-c2nc(C)c(C(=O)CSc3nc(-c4cccc(OC)c4)c(C#N)c(=O)[nH]3)s2)cc1 [Compound 4j, 4-(3-methoxyphenyl)-2-((2-(2-(4-methoxyphenyl)-4-methylthiazol-5-yl)-2-oxoethyl)thio)-6-oxo-1,6-dihydropyrimidine-5-carbonitrile] |  | viability at 10 µM [1]: < 70% |
| COc1ccc(-c2nc(C)c(C(=O)CSc3nc(-c4ccc(OC)cc4)c(C#N)c(=O)[nH]3)s2)cc1 [Compound 4k, 4-(4-methoxyphenyl)-2-((2-(2-(4-methoxyphenyl)-4-methylthiazol-5-yl)-2-oxoethyl)thio)-6-oxo-1,6-dihydropyrimidine-5-carbonitrile] | > 100 |  |
| COc1ccc(-c2nc(C)c(C(=O)CSc3nc(-c4ccc(OC)c(OC)c4)c(C#N)c(=O)[nH]3)s2)cc1 [Compound 4l, 4-(3,4-dimethoxyphenyl)-2-((2-(2-(4-methoxyphenyl)-4-methylthiazol-5-yl)-2-oxoethyl)thio)-6-oxo-1,6-dihydropyrimidine-5-carbonitrile] |  | viability at 10 µM [1]: < 70% |
| COc1ccc(-c2nc(C)c(C(=O)CSc3nc(-c4cccc(Cl)c4)c(C#N)c(=O)[nH]3)s2)cc1 [Compound 4m, 4-(3-chlorophenyl)-2-((2-(2-(4-methoxyphenyl)-4-methylthiazol-5-yl)-2-oxoethyl)thio)-6-oxo-1,6-dihydropyrimidine-5-carbonitrile] | > 100 |  |
| COc1ccc(-c2nc(C)c(C(=O)CSc3nc(-c4ccc5c(c4)OCO5)c(C#N)c(=O)[nH]3)s2)cc1 [Compound 4p, 4-(benzo[d][1,3]dioxol-5-yl)-2-((2-(2-(4-methoxyphenyl)-4-methylthiazol-5-yl)-2-oxoethyl)thio)-6-oxo-1,6-dihydropyrimidine-5-carbonitrile] | > 100 |  |
| Cc1nc(-c2ccc(Cl)cc2)sc1C(=O)CSc1nc(-c2ccccc2)c(C#N)c(=O)[nH]1 [Compound 4q, 2-((2-(2-(4-chlorophenyl)-4-methylthiazol-5-yl)-2-oxoethyl)thio)-6-oxo-4-phenyl-1,6-dihydropyrimidine-5-carbonitrile] | > 100 |  |
| COc1ccc(-c2nc(SCC(=O)c3sc(-c4ccc(Cl)cc4)nc3C)[nH]c(=O)c2C#N)cc1 [Compound 4s, 2-((2-(2-(4-chlorophenyl)-4-methylthiazol-5-yl)-2-oxoethyl)thio)-4-(4-methoxyphenyl)-6-oxo-1,6-dihydropyrimidine-5-carbonitrile] | > 100 |  |
| COc1ccc(-c2nc(SCC(=O)c3sc(-c4ccc(Cl)cc4)nc3C)[nH]c(=O)c2C#N)cc1OC [Compound 4t, 2-((2-(2-(4-chlorophenyl)-4-methylthiazol-5-yl)-2-oxoethyl)thio)-4-(3,4-dimethoxyphenyl)-6-oxo-1,6-dihydropyrimidine-5-carbonitrile] | > 100 |  |
| COc1ccc(-c2nc(SCC(=O)c3sc(-c4ccccc4)nc3C)nc(N)c2C#N)cc1 [Compound 5b, 4-amino-6-(4-methoxyphenyl)-2-((2-(4-methyl-2-phenylthiazol-5-yl)-2-oxoethyl)thio)pyrimidine-5-carbonitrile] | > 100 |  |
| Cc1nc(-c2ccccc2)sc1C(=O)CSc1nc(N)c(C#N)c(-c2ccc(Cl)cc2)n1 [Compound 5c, 4-amino-6-(4-chlorophenyl)-2-((2-(4-methyl-2-phenylthiazol-5-yl)-2-oxoethyl)thio)pyrimidine-5-carbonitrile] | > 100 | inhibition at 1 µM [3]: -23% |
| COc1ccc(-c2nc(C)c(C(=O)CSc3nc(N)c(C#N)c(-c4ccccc4)n3)s2)cc1 [Compound 5d, 4-amino-2-((2-(2-(4-methoxyphenyl)-4-methylthiazol-5-yl)-2-oxoethyl)thio)-6-phenylpyrimidine-5-carbonitrile] | > 100 |  |
| COc1ccc(-c2nc(C)c(C(=O)CSc3nc(N)c(C#N)c(-c4ccc(OC)cc4)n3)s2)cc1 [Compound 5e, 4-amino-6-(4-methoxyphenyl)-2-((2-(2-(4-methoxyphenyl)-4-methylthiazol-5-yl)-2-oxoethyl)thio)pyrimidine-5-carbonitrile] | > 100 | cytotoxic effect on HEK293 (in words) ([2]; healthy cell line): no cytotoxic effect even at high concentrations; inhibition at 1 µM [4]: -18% |
| Cc1nc(-c2ccc(Cl)cc2)sc1C(=O)CSc1nc(N)c(C#N)c(-c2ccccc2)n1 [Compound 5g, 4-amino-2-((2-(2-(4-chlorophenyl)-4-methylthiazol-5-yl)-2-oxoethyl)thio)-6-phenylpyrimidine-5-carbonitrile] | > 100 |  |
| COc1ccc(-c2nc(SCC(=O)c3sc(-c4ccc(Cl)cc4)nc3C)nc(N)c2C#N)cc1 [Compound 5h, 4-amino-2-((2-(2-(4-chlorophenyl)-4-methylthiazol-5-yl)-2-oxoethyl)thio)-6-(4-methoxyphenyl)pyrimidine-5-carbonitrile] | > 100 | inhibition at 1 µM [4]: -22% |
| N.N.[Cl][Pt][Cl] [cisplatin, reference compound] |  | IC50 ([2]; read-out: IC50 HEK293, MTT, mean ± SD, ND = viability higher than 50% at 100 μM): 8.44 ± 0.86 µM; IC50 ([1]; read-out: IC50 U87MG, MTT, mean ± SD): 1670 ± 40 nM; IC50 [5]: 2510 ± 290 nM |
| Cn1nnc2c(C(N)=O)ncn2c1=O [temozolomide] |  | IC50 [6]: 130 to 171 µM |
